“And” between values parts separate entries of the source, which are not always exact repeats. Identical values can stand only once. Results filed as inconclusive are left out. The source made the active and inactive calls.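 The calls were made as follows: active = compound whose fitted half-maximal viability-loss concentration is within ten times its top tested dose in every test run; inconclusive = test runs disagree, or a weak flat or poorly fitted curve; inactive = every test run inactive.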

The subject of one assay is HMLE_sh_eGFP viability, CellTiter-Glo luminescence, 72 h. Description: cytotoxicity in HMLE_sh_eGFP control cells, dose response, counter-screen for breast cancer stem cell project, cell-based, luminescence, powder samples, set 5 (AID 504533).
Conditions: not given
Summed up:
(§1)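 Assay system: HMLE breast epithelial cells expressing shRNA against eGFP; amount: 2000 cells per well; times: compound exposure about 70–74 h at 37 °C, 5% CO2; dosing: 100 nL compound per well; controls: DMSO neutral control, 160 µM puromycin positive control; technique: CellTiter-Glo luminescence, reagent diluted 1:3 in PBS; medium: serum-free CSC medium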
In general terms: The purpose of a counterscreen is to sort out artefacts and off-target activity.
By AC50 is commonly meant the concentration giving half of the maximal activity seen. As for `CC(C)Cc1ccc(/C=C/C(=O)NC2=NCCS2)cc1`, the half-maximal activity concentration (AC50) is 3.27 µM. Regarding `Cc1csc(NC(=O)c2ccc(CNc3ccccc3)o2)n1`, the AC50 was 5.09 µM. Still for that read-out and setting: under `Cc1csc(NC(=O)c2ccc(CCc3ccccc3)o2)n1` stands 9.08 µM; under `Cc1cccc(OCc2ccc(C(=O)Nc3nc(C)cs3)o2)c1`, 0.656 µM and 4.39 µM; under `Cc1csc(NC(=O)c2ccc(COCc3ccccc3)o2)n1`, 19.6 µM. Turning to `COc1cccc(OCc2ccc(C(=O)Nc3nc(C)cs3)o2)c1`, the AC50 was 2.64 µM.

Test system in a further assay: not listed separately
Described as above. As to conditions: HMLE_sh_eGFP viability, CellTiter-Glo luminescence, 72 h; at 19.5 µM (top of the series). In outline:
as §1
In general terms: In ATP-based viability assays light output follows the ATP content of the culture.
In the case of `N#Cc1ccc(/C=C/C(=O)NC2=NCCS2)cc1`, the activity change, negative = viability loss was -10.2% (inactive). Turning to `Cc1cc(C)c(OCC(=O)N/N=C/c2ccc[nH]2)c(C)c1`, the activity change, negative = viability loss is 1.17% (inactive). Take `Cc1csc(NC(=O)c2ccc(CS(=O)(=O)c3ccccc3)o2)n1`: the activity change, negative = viability loss was -13.3% (inactive).

On to `N#Cc1cnc(NC(=O)c2ccc(COc3ccccc3)o2)s1`, for which the activity change, negative = viability loss was -1.72% (inactive).

Consider `Cc1coc(NC(=O)c2ccc(COc3ccccc3)o2)n1`, for which the activity change, negative = viability loss was 3.69% (inactive). Take `Cc1coc(NC(=O)/C=C/c2ccc(C(C)C)cc2)n1`: the activity change, negative = viability loss is -6.75% (inactive). Same read-out and setting: under `COCc1ccc(C(=O)Nc2nc(C)cs2)o1` stands 15.3% (inactive). In the case of `Cc1csc(NC(=O)c2ccc(COC(C)C)o2)n1`, the activity change, negative = viability loss is -0.134% (inactive). Regarding `O=C(Nc1nncs1)c1ccc(COc2ccccc2)o1`, the activity change, negative = viability loss is 3.92% (inactive). Take `CC(C)c1ccc(/C=C/C(=O)N(C)C2=NCCS2)cc1`: the activity change, negative = viability loss is 10.1% (inactive). With `C/C(=C\C(=O)NC1=NCCS1)c1ccc(C)cc1`, the activity change, negative = viability loss is -3.46% (inactive). With `Cn1c(C(=O)NC2=NCCS2)cc2ccccc21`, the activity change, negative = viability loss is -5.73% (inactive).

As to `Cc1csc(NC(=O)c2ccc(COC(C)(C)C)o2)n1`, the activity change, negative = viability loss was -4.37% (inactive).

For the compound `CC(C)NC(=O)c1ccc(COc2ccccc2)o1`, the activity change, negative = viability loss was -2.28% (inactive). For `CC(C)c1ccc(/C=C/C(=O)Nc2nc3ccccc3s2)cc1`, the activity change, negative = viability loss was -0.373% (inactive). As for `Cc1cc(Br)ccc1OCC(=O)N/N=C/c1ccc[nH]1`, the activity change, negative = viability loss was -25.7% (inactive). Consider `C/C(=C\C(=O)NC1=NCCS1)c1ccc(CC(C)C)cc1`, for which the activity change, negative = viability loss was 17.8% (inactive).

Turning to `Cc1csc(NC(=O)c2ccc(COc3ccccc3S(C)(=O)=O)o2)n1`, the activity change, negative = viability loss is 2.08% (inactive). Same read-out and setting: under `CCN(CC)C(=O)c1ccc(COc2ccccc2)o1` stands 6.38% (inactive).

The same assay, now with this note: HMLE_sh_eGFP viability, CellTiter-Glo luminescence, 72 h; at 30 µM (top of the series).
`Cc1ccc2cc(C(=O)NC3=NCCS3)n(C)c2c1`: the activity change, negative = viability loss was -4.12% (inactive).

Source of the values: PubChem BioAssay AID504533 (Broad Institute, 2011).
